This is an account of results in article PMC9948165 (ACS Omega, 2023).

What all share (format): cell-based, human
Data set [1] has as its system HCT116 cells. Nature of the data set: MTT cytotoxicity assay, HCT116. Conditions: for IC50: read-out: IC50 HCT116 cells, 72 h. A digest of the protocol: (§1)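 Cells seeded at 5 × 10^3 per well in 96-well plates and left overnight: A549 and HCT116 in RPMI-1640, LO2 in DMEM. Medium replaced with test compound at 100, 50, 25, 12.5, 6.25, 3.125 or 1.5625 μM for 72 h; medium-only control. MTT (5 mg/mL) added for 4 h, formazan dissolved in DMSO, OD read at 490 nm; IC50 derived.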

Data set [2] concerns LO2 cells. As to the kind of experiment: MTT cytotoxicity assay, LO2 normal hepatocytes. Conditions: read-out: IC50 LO2 cells, 72 h, normal hepatocyte cell line. A digest of the protocol: as §1
Data set [3] relates to A549 cells. Nature of the data set: MTT cytotoxicity assay, A549. Conditions: read-out: IC50 A549 cells, 72 h. In a few lines: as §1
For data set [4], the system named is HCT116 cells. As to the kind of experiment: Cell cycle analysis by flow cytometry. The following applies: HCT116, 10 μM, 24 h. A digest of the protocol: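 HCT116 cells in log phase were seeded at 1 × 10^6 per well in six-well plates and grown 24 h at 37 °C. They were PBS-washed, given fresh medium with 10 μM test compound for 24 h, trypsinised and washed in cold PBS. Cells were fixed in 70% ethanol at −20 °C for 48 h, treated with RNase A at 37 °C for 30 min, then PI for 30 min at RT in the dark. Flow cytometry DNA content was model-fitted into cell-cycle phases.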

In the case of `c1cnc2c([O][Ga]([O]c3cccc4cccnc34)[O]c3cccc4cccnc34)cccc2c1` [CP-1, [Ga(HQL)3]], the 50% inhibitory concentration (IC50) in data set [1] turned out to be 1.2 ± 0.2 µM; in data set [2], 8 ± 1 µM; in data set [3], 3.8 ± 1.1 µM.

As for `Cc1ccc2cccc([O][Ga]([O]c3cccc4ccc(C)nc34)[O]c3cccc4ccc(C)nc34)c2n1` [CP-2, [Ga(MQL)3]], the half-inhibitory concentration (IC50) was determined as 4.7 ± 0.7 µM in data set [1], 3.3 ± 0.5 µM in data set [2] and 6.1 ± 0.8 µM in data set [3].

Take `Clc1ccc([O][Ga]([O]c2ccc(Cl)c3cccnc23)[O]c2ccc(Cl)c3cccnc23)c2ncccc12` [CP-3, [Ga(ClQL)3]]: the “cytotoxicity against HCT116 cells” value in data set [1] (at 25 μM, 72 h) was determined as 91.98%. Further, the values for the half-inhibitory concentration (IC50) in data set [1], in data set [2] and in data set [3] were 2 ± 0.3 µM, 23.3 ± 5.3 µM and 8.7 ± 0.8 µM, respectively.

On to `N.N.[Cl][Pt][Cl]` [cisplatin, reference compound], for which the IC50 in data set [1] stood at 5.7 µM; in data set [2], 0.7 µM; in data set [3], 7.5 ± 0.7 µM. The “cell cycle blocking effect” value in data set [4] is reported as “mainly blocked the cell cycle in the S phase”.

`O=C1[O][Pt]2([NH][C@@H]3CCCC[C@H]3[NH]2)[O]C1=O` [oxaliplatin, reference compound]: the IC50 stood at 8.3 ± 0.4 µM in data set [1], 2.3 ± 0.3 µM in data set [2] and 3.2 ± 0.2 µM in data set [3]. Moreover, the “cell cycle blocking effect” value in data set [4] is recorded as “blocked it in the G1/S/G2 phase with comparable effects”.
